Source: PubChem
A selection: hits, their analogues and other compounds. The true share with any hit is near 1.8%.
CHRM4 PAM: human M4 muscarinic receptor positive allosteric modulators, primary screen, CHO-K1 cells, Fluo-8 calcium fluorescence; Muscarinic acetylcholine receptor M4 (Homo sapiens), P08173; CHO-K1 hM4/Gqi5, ACh EC20; 0% = ACh EC20, 100% = maximal ACh; activation, % at 3 µM; actives 0.4% (n = 360,000);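 active = activation above its plate's cutoff, the mean activation of sample wells plus 3 SD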
CHRM5 agonist: human M5 muscarinic receptor agonists, primary screen, CHO-K1 cells, Fluo-8 calcium fluorescence; activation, % at 3 µM; CHO-K1 hM5 cells; 0% DMSO wells, 100% maximal acetylcholine response; AID 624037, 2012; actives 0.19% (n = 360,000); Muscarinic acetylcholine receptor M5 (Homo sapiens), P08912;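 active = activation above the run's mean over test compounds plus 3 SD, cut at about 23% in these data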;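 also: signal is peak over basal fluorescence ratio across the kinetic read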
Target sequence (P08912 whole entry, looked up): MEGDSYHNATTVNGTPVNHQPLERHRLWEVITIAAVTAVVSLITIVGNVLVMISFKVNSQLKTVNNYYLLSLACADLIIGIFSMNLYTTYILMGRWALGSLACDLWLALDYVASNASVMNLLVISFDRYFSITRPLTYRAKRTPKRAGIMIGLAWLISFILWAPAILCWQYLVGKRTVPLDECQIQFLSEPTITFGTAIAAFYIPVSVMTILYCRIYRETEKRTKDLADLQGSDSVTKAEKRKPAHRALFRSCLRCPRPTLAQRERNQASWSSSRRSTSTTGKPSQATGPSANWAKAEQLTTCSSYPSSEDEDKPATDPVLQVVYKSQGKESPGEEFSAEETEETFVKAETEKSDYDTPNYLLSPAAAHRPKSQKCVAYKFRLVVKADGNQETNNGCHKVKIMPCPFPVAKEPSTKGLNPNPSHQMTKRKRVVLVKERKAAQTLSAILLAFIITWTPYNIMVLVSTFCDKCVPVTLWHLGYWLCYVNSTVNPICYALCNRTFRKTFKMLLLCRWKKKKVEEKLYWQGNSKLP
M5 antag: human M5 muscarinic receptor antagonists, primary screen, CHO cells, Fluo-8 calcium fluorescence; inhibition, % at 3 µM; actives 0.59% (n = 360,000); CHO-hM5 cells, ACh EC80; Muscarinic acetylcholine receptor M5 (Homo sapiens), P08912; AID 624040, 2012;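 active = inhibition above a per-plate cutoff, the mean of that plate's test compounds plus 3 SD, cut at about 27% in these data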;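 also: 0% = acetylcholine EC80 with DMSO and 100% = DMSO without agonist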
CHRM4 antagonist: human M4 muscarinic receptor antagonists, primary screen, CHO cells, Fluo-8 calcium fluorescence; inhibition, % at 3 µM; CHO-hM4 cells, ACh EC80; actives 0.73% (n = 360,000); AID 624125, 2012;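 active = inhibition above its plate's cutoff, the mean inhibition of sample wells plus 3 SD, cut at about 27% in these data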;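 also: 0% = acetylcholine EC80 with DMSO and 100% = DMSO without agonist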
CHRM5 PAM: human M5 muscarinic receptor positive allosteric modulators, primary screen, CHO-K1 cells, Fluo-8 calcium fluorescence; CHO-K1 hM5, ACh EC20 PAM; 0% = ACh EC20, 100% = ACh EC100; activation, % at 3 µM; actives 0.3% (n = 360,000);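 active = activation above the run cutoff, the mean activation of all test compounds plus 3 SD, cut at about 18% in these data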
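System: CHO-K1 cell line with stable human muscarinic M5 receptor expression | Also added: EC20 acetylcholine as agonist stimulus | Compound: One concentration, 3 µM final (nominal) | Timing: Fluo-8 loading 80 min at 37 °C plus 30 min room temperature | Measured by: Fluo-8 calcium dye fluorescence, kinetic read | Read-out basis: % activation, ACh-normalized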
M4 ag: human M4 muscarinic receptor agonists, primary screen, CHO-K1 cells, Fluo-8 calcium fluorescence. Muscarinic acetylcholine receptor M4 (Homo sapiens), P08173. CHO-K1 hM4/Gqi5; vehicle 0%, full acetylcholine response 100%. activation, % at 3 µM. actives 0.14% (n = 360,000). AID 624127, 2012;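 active = activation above the run mean over all test wells plus 3 SD, cut at about 32% in these data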;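 also: peak over basal fluorescence ratio per well then scaled between controls; 0% = DMSO wells and 100% = acetylcholine at EC100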
* hit, by the source's call.

SMILES	CHRM4 PAM	CHRM5 agonist	M5 antag	CHRM4 antagonist	CHRM5 PAM	M4 ag
COCCNC(=O)C1CCCN(Cc2ccccc2)CC1 (stereo not given)	4	-1	7	-12	0	0
N#Cc1cccc(S(=O)(=O)N2CCN(c3ccnc4cc(Cl)ccc34)CC2)c1	-13	-2	24	11	-9	14
CN(C)CC#CCC(O)(c1ccccc1)C1CCCCC1 (stereo not given)	-17	-16	96*	92*	-31	3
CSCC[C@H](NC(=O)c1ccco1)c1nnc2ccccn12	-1	-4	-2	3	1	1
CN1CCC(OC(c2ccccc2)c2ccccc2)CC1	-17	-2	96*	80*	-19	1
CCc1nc2c(OCCc3cccc(OC)c3)cccn2c1N(C=O)Cc1ccc(OC)cc1	-3	-1	-9	-8	-3	6
COC(=O)[C@@]1(Cc2ccc(OC)cc2)[C@@H]2C(=CC(=O)[C@H]2CC(=O)C(=O)N2CCCC2)CN1C(=O)c1ccccc1	15	0	-9	-22	19*	2
O=C1C2CCCN2C(=S)N1c1ccccc1 (stereo not given)	-1	-2	12	2	-1	0
COc1cccc(C(c2nnnn2C2CCCC2)N2CCN(C/C=C/c3ccccc3)CC2)c1OC (stereo not given)	-15	-8	71*	31*	-22	3
OC(C#CCN1CCOCC1)(c1ccccc1)C1CC1 (stereo not given)	2	-4	0	5	2	0
COc1cc(NC(=O)[C@@H]2CCCN(S(=O)(=O)c3cccc4cccnc34)C2)cc(OC)c1OC	-6	4	8	-10	-24	25
O=C(CN1C(=O)CSC1=O)c1ccccc1	9	-3	-6	-11	45*	1
Cc1ccc(C(=O)c2coc3cc([N+](=O)[O-])c(O)c([N+](=O)[O-])c23)cc1	31*	-2	7	-2	-4	-1
O=C(Nc1ccc(F)cc1)Nc1ccccc1NS(=O)(=O)c1cccs1	-12	11	25	0	-19	14
Nc1sc(Cc2ccccc2)cc1C(=O)NC1CCCCC1	1	10	3	-3	1	2
FC(F)Sc1ccc(NC(=S)NCC2CCCCC2)cc1	-24	1	40*	12	-17	7
Cc1cnc(NC(=O)c2cncc(Br)c2)s1	20*	-9	-2	-5	2	1
CC(C)Cc1ccc(C(C)NC(=O)c2ccc(=O)[nH]c2)cc1 (stereo not given)	-15	25*	10	9	-13	22
CCCc1cc2c(cc1N(C)S(=O)(=O)c1ccccc1)OCO2	0	-3	28*	5	-12	-3
COC(=O)CCCCCCCCCCN1CCCCC1	-16	-9	-1	40*	-6	2
Cc1ccc(S(=O)(=O)N2CCC(c3nnc(SCCN4CCCC4)n3C)CC2)cc1	-11	-7	8	11	-5	0
Cn1c(=O)c2c(O)cc(=O)[nH]c2n(-c2ccccc2)c1=O	2	-2	2	-1	-5	0
CCN1CCN(C(CNS(=O)(=O)c2ccc(Cl)cc2)c2ccccc2)CC1 (stereo not given)	-8	-10	28*	4	-16	2
COc1cc(/C=C/C(=O)/C=C(O)/C=C/c2ccc(O)c(OC)c2)ccc1O	-12	39*	37*	32*	-18	44*
CCNc1nc(NC#N)nc(SCC(=O)OCC)n1	-2	-3	1	-3	-4	0
SMILES	CHRM4 PAM	CHRM5 agonist	M5 antag	CHRM4 antagonist	CHRM5 PAM	M4 ag
Cc1ccc(NC(=O)CN(C)C(=O)c2ccc(NS(=O)(=O)c3cccc([N+](=O)[O-])c3)cc2)cc1	0	-3	1	8	3	0
O=C1C=C(NNC(=O)c2ccncc2)CC(c2ccccc2)C1 (stereo not given)	-17	33*	8	13	-12	31
CCOC(=O)Nc1ccc2c(c1)N(C(=O)N1CCN(C)CC1)c1ccccc1S2	-22	-7	60*	6	-18	5
O=C(NCc1ccco1)c1cccc(NS(=O)(=O)c2cccc(F)c2)c1	-9	0	3	-5	-3	0
Cc1ccc(C2NC(=S)NC3=C2C(=O)CCC3)cc1 (stereo not given)	0	-2	4	-3	2	1
CC(C)(C)NC(=O)C(c1cccs1)N(C(=O)c1csnn1)c1cccc(F)c1 (stereo not given)	0	-3	-7	-8	-5	1
Cn1c(CC(=O)Nc2ccc(Cl)c(Cl)c2)n[nH]c1=S	10	4	-1	0	12	4
CCc1cccc(NC(=O)C2CCN(c3ncnc4sc(C)c(C)c34)CC2)c1	20	-3	9	12	-36	10
O=[N+]([O-])c1c(Nc2ccc(O)cc2)cc(Cl)c2nonc12	-8	-8	43*	78*	-10	-2
CC(Sc1ccc(Cl)cc1)C(=O)Nc1ccc(S(=O)(=O)N2CCOCC2)cc1 (stereo not given)	-7	39*	6	-4	7	26
CC1(c2ccccc2)NC(=O)N(CC(=O)NCC2CCCO2)C1=O (stereo not given)	6	-1	27	-8	-13	1
CCN(CC)c1ccc(C=NNc2ccc([N+](=O)[O-])cn2)cc1	-3	35*	37*	1	-15	1
NC(=O)C1CC(=O)N(c2ccc(OCc3ccc(Cl)c(Cl)c3)cc2)C1 (stereo not given)	-6	9	28*	9	-13	16
S=C1NCN(Cc2ccccc2)CN1C1CCCCC1	0	-1	-9	0	21*	1
CCN(CC)C(=O)CSc1nc2ccccc2c(=O)n1-c1ccccc1OC	36*	-1	-6	-5	3	-2
Cc1cccc(NC(=S)N(CCN(C)C)Cc2cc3cc(C)ccc3[nH]c2=O)c1	12	20	0	2	8	2
COc1ccc(C(=O)/C=C2\Sc3ccccc3N2C)cc1	5	-4	1	-2	6	1
COc1cc(/C=N/N2C(=O)C3C4c5ccccc5C(c5ccccc54)C3C2=O)ccc1O (stereo not given)	17	2	19	-7	33*	-1
COc1ccc(S(=O)(=O)Nc2nc3c(s2)CCCC3)cc1	12	6	-4	-7	20*	4
